Hits are enriched below; roughly 4.4% of the tested compounds scored in any of these assays.
AI-2 QS modul = Vibrio harveyi AI-2 quorum sensing modulation; Vibrio harveyi JMH597 AI-2 luminescence/OD600 ratio, 9 h; hits give low values; strain lacks LuxN and CqsS sensors; 0 = neutral-control median; activity change, % at 7.5 µM; hit rate 0.4% among 300,000; AID 2094; in the data active = activity change below about -75%, passing the limit was not always enough;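 note: luminescence divided by OD600 gain over 9 h not by final OD600 alone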
MsrA inh = inhibits bovine methionine sulfoxide reductase A | purified bovine MsrA, absorbance read-out | inhibition, % at 15.5 µM | hit rate 0.75% among 360,000; in the data active = inhibition above about 4.5%;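 note: 0% = vehicle wells with enzyme and 100% = reference inhibitor wells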
HTR2A ag = agonists of mouse serotonin 5-HT2A receptor (HTR2A); CHO-K1 mHTR2A beta-arrestin complementation, luminescence; percent of 30 µM serotonin response; hit rate 0.66% among 360,000; P35363; AID 624169; activation, % at 7.6 µM;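 active = activation above a run cutoff, the mean activation of all tested compounds plus 3 SD, cut at about 14% in these data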;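 note: 0% = plate median of compound wells and 100% = 30 µM serotonin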
Target sequence (P35363 whole entry, looked up): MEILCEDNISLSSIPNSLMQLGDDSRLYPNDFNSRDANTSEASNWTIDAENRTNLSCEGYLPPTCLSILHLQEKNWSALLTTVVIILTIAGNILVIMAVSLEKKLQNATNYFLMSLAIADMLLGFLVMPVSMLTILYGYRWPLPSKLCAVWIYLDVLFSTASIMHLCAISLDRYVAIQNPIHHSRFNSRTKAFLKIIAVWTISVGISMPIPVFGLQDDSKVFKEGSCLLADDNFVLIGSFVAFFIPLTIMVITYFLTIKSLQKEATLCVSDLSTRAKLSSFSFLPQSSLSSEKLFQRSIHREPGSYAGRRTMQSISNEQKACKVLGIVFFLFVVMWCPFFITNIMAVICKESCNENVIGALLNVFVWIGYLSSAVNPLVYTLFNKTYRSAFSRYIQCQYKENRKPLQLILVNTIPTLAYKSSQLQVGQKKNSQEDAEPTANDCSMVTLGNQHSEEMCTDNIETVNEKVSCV
AHR activator = human AHR activation; P35869; AHR-responsive luciferase reporter cells, luminescence; activation, % at 5 µM; hit rate 2.5% among 320,000; AID 2796; in the data active = activation above about 47%;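 note: 0% = vehicle wells and 100% = reference agonist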
Tb MetRS inh = blocks T. brucei methionyl-tRNA synthetase activity; hit rate 0.4% among 360,000; inhibition, % at 11.9 µM; purified T. brucei MetRS, ATP depletion, Kinase-Glo luminescence;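 active = inhibition above a per-plate cutoff of the control wells' mean inhibition plus 3 SD, cut at about 5.5% in these data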;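 note: 0% = DMSO wells median and 100% = median of wells with control inhibitor compound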
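Dosing: 11.9 µM single point; system: parasite MetRS enzyme; technique: luminescence of leftover ATP; times: 15 min enzyme-compound preincubation, 2 h reaction, 10 min detection, 25 °C; replicates: each compound tested once; read-out basis: percent inhibition relative to median high and low control wells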
bovine MsrA act = activates bovine MsrA enzyme | purified bovine MsrA, absorbance read-out | activation, % at 10.6 µM | hit rate 0.3% among 360,000 | AID 602163; in the data active = activation above about 7.5%;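 note: 0% = vehicle and 100% = reference activator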
The depositor's hits bear a star.

Screening Cn1c(Cl)c(C(=O)Nc2ccc(Cl)cc2)c2ccccc21 returned MsrA inh 0, HTR2A ag -3, AHR activator 57*, Tb MetRS inh -1 and bovine MsrA act -9.
For c1nc(NCc2ccc3c(c2)OCO3)c2cc(-c3ccc4c(c3)OCCO4)ccc2n1 the results were MsrA inh 0, HTR2A ag -1, AHR activator 16, Tb MetRS inh 0 and bovine MsrA act -4.
O=C1NC(c2ccc3ccccc3c2)Nc2ccccc21 (centres undefined) was read as MsrA inh 1, HTR2A ag 3, Tb MetRS inh 0 and bovine MsrA act -3.
`O=C(COc1ccccc1)Nc1nnc(-c2ccccc2Cl)o1` gave AI-2 QS modul -79*, MsrA inh -1, HTR2A ag 0, AHR activator 0, Tb MetRS inh 0 and bovine MsrA act -1.
For Nc1[nH]c(C(=O)c2ccccc2)c(-c2cccc(C(F)(F)F)c2)c1C(=O)c1c[nH]c2ccccc12 the results were MsrA inh 0.
O=C(N/N=C/c1ccc(Br)s1)c1c[nH]c2ccccc12 was read as AI-2 QS modul -77*, MsrA inh 4, HTR2A ag -6, AHR activator 146*, Tb MetRS inh 0 and bovine MsrA act -8.
CS(=O)(=O)c1ccc(NC(=O)c2cccc(-n3cnnn3)c2)cc1 was read as MsrA inh -1, HTR2A ag -1, AHR activator 4, Tb MetRS inh 0 and bovine MsrA act 5.
Screening O=C(N/N=C/c1ccccn1)c1cc(-c2ccc(Cl)cc2)nc2ccccc12 returned AI-2 QS modul 7, MsrA inh -1, HTR2A ag -8, AHR activator 50*, Tb MetRS inh 0 and bovine MsrA act -3.
For CC(CCCN1CCCC1)Nc1ccnc2cc(Cl)ccc12 (centres undefined) the results were MsrA inh 4.8*, HTR2A ag -8, Tb MetRS inh 0 and bovine MsrA act -1.
For CCCCn1c(N)c(N(CC(C)C)C(=O)CSCc2c(C)noc2C)c(=O)[nH]c1=O the results were AI-2 QS modul 5, MsrA inh 1, HTR2A ag 4, AHR activator 0, Tb MetRS inh -1 and bovine MsrA act -1.
`O=c1cc(-c2ccccc2)nc2n1Cc1ccccc1-2` gave AI-2 QS modul 6, MsrA inh 0, HTR2A ag -1, AHR activator 111*, Tb MetRS inh 0 and bovine MsrA act -1.
COc1ccc([N+](=O)[O-])cc1NC(=O)c1ccc(Br)s1 was read as AI-2 QS modul 46, MsrA inh -1, HTR2A ag -4, AHR activator 52*, Tb MetRS inh 0 and bovine MsrA act -2.
`N=c1n(CCN2CCOCC2)c2ccccc2n1CC(=O)c1ccc(Cl)c(Cl)c1` gave AI-2 QS modul 4, MsrA inh 0, HTR2A ag -10, AHR activator 91*, Tb MetRS inh 0 and bovine MsrA act 3.
O=C(c1cccc(S(=O)(=O)N2CCN(c3ccccc3)CC2)c1)N1CCN(c2ccccc2O)CC1 was read as AI-2 QS modul 4, MsrA inh 0, HTR2A ag -4, AHR activator 2, Tb MetRS inh 0 and bovine MsrA act -1.
For COc1ccccc1C(=O)NNC(=O)CCCN1C(=O)/C(=C/c2cccs2)SC1=S the results were AI-2 QS modul 17, MsrA inh 1, HTR2A ag 6, AHR activator 2, Tb MetRS inh -1 and bovine MsrA act -4.
`CCSc1nnc2c(n1)[nH]c1c(C)cccc12` gave AI-2 QS modul 5, MsrA inh 2, HTR2A ag 2, AHR activator 53*, Tb MetRS inh 0 and bovine MsrA act -4.
For CCOC1=C2[C@@H](CN(S(=O)(=O)c3ccc(C)cc3)[C@H]2c2ccccc2Cl)[C@H]2C(=O)N(C)C(=O)[C@H]2C1 the results were MsrA inh 0, HTR2A ag -7, Tb MetRS inh 0 and bovine MsrA act -2.
`CCCCNC(=O)c1[nH]c(C)c(C(C)=O)c1C` gave AI-2 QS modul 9, MsrA inh -1, HTR2A ag 1, AHR activator 67*, Tb MetRS inh 0 and bovine MsrA act -2.
CCc1cccc(CC)c1NC(=O)C1SC(=Nc2ccccc2C)C(c2nc3ccccc3s2)=C1N (centres undefined) was read as AI-2 QS modul 14, MsrA inh 2, HTR2A ag -1, AHR activator 54*, Tb MetRS inh 0 and bovine MsrA act -3.
CN1CCN(c2ncnc3sc(-c4ccccc4)cc23)CC1 was read as AI-2 QS modul 15, MsrA inh 1, HTR2A ag -8, AHR activator 55*, Tb MetRS inh -1 and bovine MsrA act -4.
CC(=O)Nc1cc(Cl)c(N=Cc2ccc(O)cc2O)cc1Cl was read as AI-2 QS modul 100, MsrA inh 1, HTR2A ag 3, AHR activator 3, Tb MetRS inh 0 and bovine MsrA act -4.
For CCOc1cccc(/C=C/c2ccc3cccc(O)c3n2)c1OC the results were AI-2 QS modul 48, MsrA inh 2, HTR2A ag -18, AHR activator 76*, Tb MetRS inh -1 and bovine MsrA act 1.
`Cc1ccc(NC(=O)CSc2ccc(-c3cccnc3)nn2)cc1` gave AI-2 QS modul 24, MsrA inh 0, HTR2A ag 3, AHR activator 25, Tb MetRS inh -1 and bovine MsrA act -9.
CC1CCN(C(=O)c2ncn3c2C(=O)NC[C@H]3C)CC1 was read as MsrA inh 2.
Cc1cc(C(=O)OCC(=O)Nc2ccccc2)c(C)o1 was read as AI-2 QS modul -63, MsrA inh 0, HTR2A ag 5, AHR activator 0, Tb MetRS inh 0 and bovine MsrA act -4.
`CC(=O)c1c(C)[nH]c(C(=O)Nc2ccccc2Cl)c1C` gave AI-2 QS modul 1, MsrA inh 0, HTR2A ag -2, AHR activator 59*, Tb MetRS inh 0 and bovine MsrA act -3.
Screening c1ccc(-c2nc(SCc3nc4ccccc4[nH]3)c3oc4ccccc4c3n2)cc1 returned MsrA inh -1, HTR2A ag 8, AHR activator 68*, Tb MetRS inh 0 and bovine MsrA act -2.
For CC(C)(C)c1ccc(/C=N/Nc2cccc(C(=O)O)c2)cc1 the results were AI-2 QS modul 31, MsrA inh 1, HTR2A ag -4, AHR activator -4, Tb MetRS inh 0 and bovine MsrA act -1.
COc1ccccc1OCC(=O)N/N=C/c1c(O)ccc2ccccc12 was read as AI-2 QS modul 13, MsrA inh 1, HTR2A ag 0, AHR activator 51*, Tb MetRS inh 0 and bovine MsrA act -4.
For O=C1CCn2nc(-c3ccc(Cl)cc3)cc2N1 the results were AI-2 QS modul 1, MsrA inh 0, HTR2A ag 2, AHR activator 48*, Tb MetRS inh 0 and bovine MsrA act -1.
For Cc1ccc(S(=O)(=O)Nc2ccc(F)cc2)cc1C(=O)N1CCOCC1 the results were MsrA inh 2, HTR2A ag -1, AHR activator 0, Tb MetRS inh 0 and bovine MsrA act -2.
